Test results as given in article PMC11235002 (BMJ Oncology, 2024).

Tested on: patients with advanced or metastatic solid tumours
Assay: Safety: treatment-emergent adverse events
Type: in vivo, human
Outline: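 Safety covered monotherapy Parts 1a/2, with oral tablet or capsule dosing twice daily on days 1–28 of 28-day cycles. TEAEs were graded by CTCAE v4.03, which counts malignant progression as an AE. Laboratory values, vital signs and physical examinations were also monitored. The safety population was all patients receiving ≥1 dose. DLTs were defined as grade 3–4 toxicities, urea cycle inhibition, or AUC0–12h >100 µg.h/mL.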

Compound: C[C@H](N)C(=O)N1C[C@H](CCCB(O)O)[C@](N)(C(=O)O)C1 [INCB001158]
- Oedema peripheral, any-grade TEAE (monotherapy 75 mg bid (n=7)): 0 n (%)
- Vomiting, any-grade TEAE (monotherapy 75 mg bid (n=7)): 3 (42.9) n (%)
- ALT increased, any-grade TEAE (monotherapy 100 mg bid (n=85)): 4 (4.7) n (%)
- AST increased, any-grade TEAE (monotherapy 100 mg bid (n=85)): 8 (9.4) n (%)
- Abdominal pain, any-grade TEAE (monotherapy 100 mg bid (n=85)): 15 (17.6) n (%)
- Abdominal pain, grade ≥3 TEAE (monotherapy 100 mg bid (n=85)): 5 (5.9) n (%)
- Anaemia, any-grade TEAE (monotherapy 100 mg bid (n=85)): 11 (12.9) n (%)
- Anaemia, grade ≥3 TEAE (monotherapy 100 mg bid (n=85)): 4 (4.7) n (%)
- Any TEAE (monotherapy 100 mg bid (n=85)): 81 (95.3) n (%)
- Any grade ≥3 TEAE (monotherapy 100 mg bid (n=85)): 40 (47.1) n (%)
- Any irTEAE (monotherapy 100 mg bid (n=85)): 1 (1.2) n (%)
- Constipation, any-grade TEAE (monotherapy 100 mg bid (n=85)): 18 (21.2) n (%)
- Decreased appetite, any-grade TEAE (monotherapy 100 mg bid (n=85)): 17 (20.0) n (%)
- Diarrhoea, any-grade TEAE (monotherapy 100 mg bid (n=85)): 5 (5.9) n (%)
- Fatigue, any-grade TEAE (monotherapy 100 mg bid (n=85)): 23 (27.1) n (%)
- Fatigue, grade ≥3 TEAE (monotherapy 100 mg bid (n=85)): 6 (7.1) n (%)
- Hypoalbuminaemia, any-grade TEAE (monotherapy 100 mg bid (n=85)): 6 (7.1) n (%)
- Hyponatraemia, any-grade TEAE (monotherapy 100 mg bid (n=85)): 5 (5.9) n (%)
- Hyponatraemia, grade ≥3 TEAE (monotherapy 100 mg bid (n=85)): 2 (2.4) n (%)
- Malignant neoplasm progression, grade ≥3 TEAE (monotherapy 100 mg bid (n=85)): 5 (5.9) n (%)
- Nausea, any-grade TEAE (monotherapy 100 mg bid (n=85)): 18 (21.2) n (%)
- Oedema peripheral, any-grade TEAE (monotherapy 100 mg bid (n=85)): 13 (15.3) n (%)
- Vomiting, any-grade TEAE (monotherapy 100 mg bid (n=85)): 9 (10.6) n (%)
- Colitis, irTEAE (monotherapy 100 mg bid (n=85), related to INCB001158 treatment): 1 (1.2)¶ n (%)
- ALT increased, any-grade TEAE (monotherapy 150 mg bid (n=7)): 1 (14.3) n (%)
- AST increased, any-grade TEAE (monotherapy 150 mg bid (n=7)): 1 (14.3) n (%)
- Abdominal pain, any-grade TEAE (monotherapy 150 mg bid (n=7)): 1 (14.3) n (%)
- Abdominal pain, grade ≥3 TEAE (monotherapy 150 mg bid (n=7)): 0 n (%)
- Anaemia, any-grade TEAE (monotherapy 150 mg bid (n=7)): 0 n (%)
- Anaemia, grade ≥3 TEAE (monotherapy 150 mg bid (n=7)): 0 n (%)
- Any TEAE (monotherapy 150 mg bid (n=7)): 7 (100.0) n (%)
- Any grade ≥3 TEAE (monotherapy 150 mg bid (n=7)): 1 (14.3) n (%)
- Any irTEAE (monotherapy 150 mg bid (n=7)): 0 n (%)
- Colitis, irTEAE (monotherapy 150 mg bid (n=7)): 0 n (%)
- Constipation, any-grade TEAE (monotherapy 150 mg bid (n=7)): 2 (28.6) n (%)
- Decreased appetite, any-grade TEAE (monotherapy 150 mg bid (n=7)): 2 (28.6) n (%)
- Diarrhoea, any-grade TEAE (monotherapy 150 mg bid (n=7)): 1 (14.3) n (%)
- Fatigue, any-grade TEAE (monotherapy 150 mg bid (n=7)): 3 (42.9) n (%)
- Fatigue, grade ≥3 TEAE (monotherapy 150 mg bid (n=7)): 0 n (%)
- Hypoalbuminaemia, any-grade TEAE (monotherapy 150 mg bid (n=7)): 1 (14.3) n (%)
- Hyponatraemia, any-grade TEAE (monotherapy 150 mg bid (n=7)): 1 (14.3) n (%)
- Hyponatraemia, grade ≥3 TEAE (monotherapy 150 mg bid (n=7)): 1 (14.3) n (%)
- Malignant neoplasm progression, grade ≥3 TEAE (monotherapy 150 mg bid (n=7)): 0 n (%)
- Nausea, any-grade TEAE (monotherapy 150 mg bid (n=7)): 1 (14.3) n (%)
- Oedema peripheral, any-grade TEAE (monotherapy 150 mg bid (n=7)): 1 (14.3) n (%)
- Vomiting, any-grade TEAE (monotherapy 150 mg bid (n=7)): 0 n (%)
- DLT (monotherapy 150 mg two times per day, one DLT): treatment-related grade 2 malaise
- TEAEs leading to INCB001158 discontinuation (monotherapy (8 patients)): 7.5%
- fatal TEAEs (monotherapy (10 patients), none considered related to INCB001158): 9.3%
- TEAEs leading to INCB001158 dose interruption (monotherapy (33 patients)): 30.8%
- Serious TEAEs (monotherapy (36 patients)): 33.6%
- patients with grade ≥3 TEAEs (monotherapy (N=107)): 45.8%
- INCB001158-related fatigue (monotherapy (n=10/107)): 9.3%
- INCB001158-related nausea (monotherapy (n=10/107)): 9.3%
- TEAEs grade 1/2 in severity (monotherapy Parts 1a/2): 54.2%
- ALT increased, any-grade TEAE (monotherapy Total (N=107)): 5 (4.7) n (%)
- AST increased, any-grade TEAE (monotherapy Total (N=107)): 10 (9.3) n (%)
- Abdominal pain, any-grade TEAE (monotherapy Total (N=107)): 18 (16.8) n (%)
- Abdominal pain, grade ≥3 TEAE (monotherapy Total (N=107)): 6 (5.6) n (%)
- Anaemia, any-grade TEAE (monotherapy Total (N=107)): 17 (15.9) n (%)
- Anaemia, grade ≥3 TEAE (monotherapy Total (N=107)): 6 (5.6) n (%)
- Any TEAE (monotherapy Total (N=107)): 102 (95.3) n (%)
- Any grade ≥3 TEAE (monotherapy Total (N=107)): 49 (45.8) n (%)
- Any irTEAE (monotherapy Total (N=107)): 1 (0.9) n (%)
- Colitis, irTEAE (monotherapy Total (N=107)): 1 (0.9) n (%)
- Constipation, any-grade TEAE (monotherapy Total (N=107)): 23 (21.5) n (%)
- Decreased appetite, any-grade TEAE (monotherapy Total (N=107)): 21 (19.6) n (%)
- Diarrhoea, any-grade TEAE (monotherapy Total (N=107)): 6 (5.6) n (%)
- Fatigue, any-grade TEAE (monotherapy Total (N=107)): 30 (28.0) n (%)
- Fatigue, grade ≥3 TEAE (monotherapy Total (N=107)): 6 (5.6) n (%)
- Hypoalbuminaemia, any-grade TEAE (monotherapy Total (N=107)): 7 (6.5) n (%)
- Hyponatraemia, any-grade TEAE (monotherapy Total (N=107)): 7 (6.5) n (%)
- Hyponatraemia, grade ≥3 TEAE (monotherapy Total (N=107)): 3 (2.8) n (%)
- Malignant neoplasm progression, grade ≥3 TEAE (monotherapy Total (N=107)): 5 (4.7) n (%)
- Nausea, any-grade TEAE (monotherapy Total (N=107)): 24 (22.4) n (%)
- Oedema peripheral, any-grade TEAE (monotherapy Total (N=107)): 16 (15.0) n (%)
- Vomiting, any-grade TEAE (monotherapy Total (N=107)): 14 (13.1) n (%)
- tolerability (monotherapy and combination with pembrolizumab): generally well tolerated
- patients with INCB001158-related TEAEs (monotherapy, safety-evaluable population): 43 n
- immune-related TEAE of colitis (monotherapy, one patient, led to discontinuation): 0.9%
- serious INCB001158-related TEAE (monotherapy, one patient, recovered/resolved): grade 3 adrenal haemorrhage
- maximum tolerated dose (up to 150 mg two times per day): No maximum tolerated dose was reached
